Source: PubChem BioAssay
S1P1 ag pot: S1P1 agonists and agonism potentiators, primary screen, cell-based, primary and confirmation screens, CRE-bla reporter; Sphingosine 1-phosphate receptor 1 (Homo sapiens), P21453; S1P1 CRE-bla cells, forskolin, beta-lactamase FRET, potentiator mode; S1P1 agonist co-added at EC20, 2 nM; 100% = saturating reference agonist, 0% = basal; activation, % at 9.5 µM; 0.57% of 56,000 active;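 active = activation above a cutoff set at the mean activation of all tested compounds plus 3 SD, cut at about 54% in these data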;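 note: forskolin at 4 µM as EC80 and the EC20 agonist is SEW2871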
Target sequence (P21453 whole entry, looked up): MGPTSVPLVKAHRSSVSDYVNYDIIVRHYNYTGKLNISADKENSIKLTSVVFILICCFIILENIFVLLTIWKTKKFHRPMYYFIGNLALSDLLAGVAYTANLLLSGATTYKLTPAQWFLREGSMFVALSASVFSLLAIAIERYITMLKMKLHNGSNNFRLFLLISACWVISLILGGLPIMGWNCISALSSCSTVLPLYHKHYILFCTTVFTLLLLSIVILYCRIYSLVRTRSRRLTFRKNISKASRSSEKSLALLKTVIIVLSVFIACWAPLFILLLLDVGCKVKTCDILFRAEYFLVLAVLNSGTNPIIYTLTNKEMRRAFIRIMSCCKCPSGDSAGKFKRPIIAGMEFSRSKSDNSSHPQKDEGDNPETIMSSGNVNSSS
M1 ag: M1 muscarinic receptor agonists, primary screen, CHO-M1 cells, Fluo-4 calcium, agonist mode; 3% of 64,000 active; Muscarinic acetylcholine receptor M1; Fluo-4 calcium fluorescence; active compounds read high; B-score at 10 µM;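 active = fluorescence rise, raw or as B-score row- and column-corrected plate score, outside the 99.7% band of its plate's samples, either direction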
D1 mod: D1 CRE-luciferase signal change, two-sided – cell-based, HEK293 D1, dopamine EC30, D1 allosteric modulator project, primary screen; 5.9% of 58,000 active; dopamine EC30 potentiation; actives deviate in either direction; D(1A) dopamine receptor (Homo sapiens), P21728; B-score at 10 µM; AID 641, 2007;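 active = luminescence count or its row- and column-corrected plate score outside the 99.7% band of the plate's sample wells, on either side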
M1 antag: antagonists of rat M1 muscarinic receptor. Muscarinic acetylcholine receptor M1 (Rattus norvegicus), P08482. CHO-M1 cells, Fluo-4 calcium, ACh EC80 antagonist mode; active compounds read low. B-score at 10 µM. 3.4% of 64,000 active;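 active = calcium fluorescence response, raw or row-and-column corrected B-score, differing from the plate sample mean either way at a set confidence level, mostly lower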
S1P3 ag: human S1P3 receptor agonists, primary screen, cell-based, primary and confirmation, NFAT-BLA reporter; 0.1% of 60,000 active; Sphingosine 1-phosphate receptor 3 (Homo sapiens), Q99500; S1P3 NFAT-BLA reporter cells, agonism, FRET ratio; relative to 1 µM S1P, basal subtracted; activation, % at 4.5 µM;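 active = activation above the screen-wide mean plus 3 SD, cut at about 4.5% in these data, passing the limit was not always enough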
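Measure – % activation relative to 1 µM S1P (100%), per plate · System – stable CHO line with human S1P3, Gα16, NFAT-BLA reporter · Timing – cells plated overnight, compound 4 h 37 °C, substrate 2 h RT · Technique – fluorescent BLA substrate, ex 405 nm, em 460/535 nm ratio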
M1 ag confirm: rat M1 muscarinic receptor agonists, confirmation, CHO-M1 cells, Fluo-4 calcium, duplicate retest | shares compounds with M1 ag | Fluo-4 calcium fluorescence, agonist mode; actives lie on both sides | fluorescence change (max-min) at 10 µM | 19% of 1,700 active | AID 1488, 2009;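 active = fluorescence change differs from the solvent-only DMSO control mean at a set confidence level in both duplicate runs; inconclusive = differs from solvent-only control mean in just one of two runs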;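 note: an EC20 dose of acetylcholine follows compound addition during the same imaging run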
M4 agonist ctr: agonist activity at rat M4 receptor, confirmation, counter-screen for M1 allosteric modulator project, cell-based, agonist mode; shares compounds with M1 ag; CHO M4/Gqi5 cells, Fluo-4 calcium fluorescence; actives lie on both sides; fluorescence change (max-min) at 10 µM; 9% of 1,700 active; AID 1741, 2009;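 active = fluorescence change differing from the plate's solvent-only control wells at 99.7% confidence in both duplicates, whether higher or lower; inconclusive = differs from solvent controls in only one of two duplicates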
Each line names hits and unclear results; the compound was inactive in the other large screens (follow-up assays come after a bar, where shown). In the library only some 11% were active in any assay of this set; here they are far more common.

COCC(C)NC(=O)NC1(C(F)(F)F)Oc2ccc(Cl)cc2O1 (stereo not given)	M1 ag 6.4 (no result: S1P1 ag pot, S1P3 ag) | M1 ag confirm inconclusive | M4 agonist ctr inactive
O=S(=O)(NCCN1CCCC1)c1cccc2cccnc12	none
Cc1ccc2[nH]c3c(c2c1)CN(C(=O)CN1CC(C)OC(C)C1)CC3 (stereo not given)	M1 ag 8.4 (no result: D1 mod) | M1 ag confirm inactive | M4 agonist ctr inactive
OCCCc1nc2n(n1)C(c1ccccc1Cl)C=C(c1cccs1)N2 (stereo not given)	M1 ag 33 | M1 ag confirm 206 | M4 agonist ctr 197
CC(=O)Nc1nc2ccccc2n1CCN(C)C	none
CC1CCN(CCCNC(=O)Cc2c(C(=O)O)n(C)c3ccccc23)CC1	none
Cc1cc(N2CCCCC2)n2nc(C)c(-c3ccccc3)c2n1	none
Cc1nc2ccc(NC(=O)c3c(-c4ccccc4)noc3C)cc2s1	M1 ag 4.1 | M1 ag confirm inactive | M4 agonist ctr inactive
COCC(C)n1c(C)cc(C(=O)CSc2nc3ccccc3c(=O)[nH]2)c1C (stereo not given)	M1 ag 2.8 (no result: D1 mod) | M1 ag confirm inactive | M4 agonist ctr inactive
COCCN(C(=O)c1csnn1)C(C(=O)NC(C)(C)C)c1cccc(OC)c1 (stereo not given)	none
CN(C)c1ccc(C(=O)C(O)c2ccc(C(C)(C)C)cc2)cc1 (stereo not given)	none
CN(C)C(=O)CSc1nc(SCC(=O)N(C)C)n(-c2ccccc2)n1	none
c1ccc(Cn2nnnc2C(c2cccnc2)N2CCN(c3ccccc3)CC2)cc1 (stereo not given)	M1 ag 6.1 | M1 ag confirm inconclusive | M4 agonist ctr inconclusive
COc1ccc(CNn2c(C)nc3ccccc3c2=O)cc1	M1 ag 5.6 (no result: D1 mod) | M1 ag confirm inactive | M4 agonist ctr inactive
CNC(=O)C1CC(=O)N(Cc2ccccc2)C(=Nc2ccc(OC)cc2)S1 (stereo not given)	M1 ag 10 | M1 ag confirm inconclusive | M4 agonist ctr inconclusive
CN(C)/C=c1\sc2c(C#N)cc(C(=O)c3ccc(Br)cc3)n2c1=O	M1 ag 75 (no result: S1P1 ag pot, S1P3 ag) | M1 ag confirm 278 | M4 agonist ctr 714
Cc1cc(C)n2nc(SCC(=O)N(C)Cc3ccccc3)nc2n1	M1 ag 2.1 (no result: D1 mod) | M1 ag confirm inactive | M4 agonist ctr inconclusive
Cn1c(=O)c2c(nc(NCc3ccccc3)n2CCCc2ccccc2)n(C)c1=O	M1 ag 15, D1 mod -3.1, M1 antag 2.5 | M1 ag confirm inconclusive | M4 agonist ctr inactive
O=C(COc1ccccc1)Nc1ccc(-c2nnc(-c3ccco3)o2)cc1	none
CCN(C(=O)c1cnc(N2CCN(c3ncccn3)CC2)c2ccccc12)c1cccc(Cl)c1	M1 ag 3.3 | M1 ag confirm inactive | M4 agonist ctr inconclusive
CC(=O)N(Cc1ccccc1)c1ncc2c(n1)c(=O)c(C#N)c1ccccn12	M1 ag 4 | M1 ag confirm 64 | M4 agonist ctr inactive
N#Cc1ccccc1OCC(=O)Nc1c(C(=O)C2CC2)oc2ccccc12	none
COc1ccccc1N1CCN(C(=O)c2cc(-c3ccc(C)cc3)on2)CC1	none
CC(C)CCn1c(Br)nc2c1c(=O)n(CC(N)=O)c(=O)n2C	none
CCOC(=O)c1c(C)c(C(=O)Nc2ccc3c(c2)OCO3)c(C)n1C	none (no result: D1 mod)
Cc1nn(CC(=O)N(C)C)c(=O)c2ccccc12	M1 ag 4.2 | M1 ag confirm inactive | M4 agonist ctr inactive
CCOn1c(=O)c(-c2ccc(OC)cc2)[n+]([O-])c2ccccc21	M1 ag 5.2 | M1 ag confirm inconclusive | M4 agonist ctr inactive
